Activity calls are given as the source filed them. The rule behind the calls is not given here.
Tests used:
[1] = system: HCA-7; experiment: Cytotoxicity against human HCA-7 cells assessed as growth inhibition at 2 to 50 uM after 24 hrs by MTT assay; type: functional, cell-based
Outline: (§1)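 Cells were treated for 24 h at four concentrations in triplicate. MTT (stock 5 mg/ml in PBS, pH 7.2, filtered) was then added and incubated for 4 h at 37°C. Formazan was solubilized with 10% SDS in 0.01 N HCl, and absorbance was read at 570 nm to give viability.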

[2] = system: HCA-7; experiment: Cytotoxicity against human HCA-7 cells assessed as growth inhibition after 18 hrs by MTS assay; type: functional, cell-based
Outline: (§2)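 Cells were harvested, counted and seeded at 20 × 10^3 per well. After 18 h the medium was replaced with medium containing the agents. MTS/PMS reagent was freshly prepared at 2/0.92 mg/mL in DPBS and added in excess, then incubated at 5% CO2. Absorbance was read at 490 nm at 90 min, and cell-free blank absorbance was subtracted. IC50 is the concentration giving 50% inhibition of proliferation, reported as mean ± S.D. (three replicates of 4 independent analyses).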

[3] = Inhibition of hyaluronan-induced CD44 antigen variant exon 6 activity in mouse APC10.1 cells expressing Has2 assessed as decrease in cell survival after 18 hrs by MTS assay; type: cell-based; outline: as §2
[4] = species on record: Ovis aries; experiment: Selectivity ratio of IC50 for sheep placental COX-2 to IC50 for ram seminal vesicle COX-1; type: tissue-based
[5] = system: HT-29; experiment: Inhibition of hyaluronan-induced CD44 antigen variant exon 6 activity in human HT29 cells assessed as decrease in COX-2 expression at 10 uM; type: cell-based
[6] = target: T1, Prostaglandin G/H synthase 2 (Ovis aries, UniProt P79208); experiment: Inhibition of sheep placental COX-2 using arachidonic acid as substrate assessed as production of PGF2alpha by enzyme immunoassay in presence of stannous chloride
T1 sequence (P79208 whole entry): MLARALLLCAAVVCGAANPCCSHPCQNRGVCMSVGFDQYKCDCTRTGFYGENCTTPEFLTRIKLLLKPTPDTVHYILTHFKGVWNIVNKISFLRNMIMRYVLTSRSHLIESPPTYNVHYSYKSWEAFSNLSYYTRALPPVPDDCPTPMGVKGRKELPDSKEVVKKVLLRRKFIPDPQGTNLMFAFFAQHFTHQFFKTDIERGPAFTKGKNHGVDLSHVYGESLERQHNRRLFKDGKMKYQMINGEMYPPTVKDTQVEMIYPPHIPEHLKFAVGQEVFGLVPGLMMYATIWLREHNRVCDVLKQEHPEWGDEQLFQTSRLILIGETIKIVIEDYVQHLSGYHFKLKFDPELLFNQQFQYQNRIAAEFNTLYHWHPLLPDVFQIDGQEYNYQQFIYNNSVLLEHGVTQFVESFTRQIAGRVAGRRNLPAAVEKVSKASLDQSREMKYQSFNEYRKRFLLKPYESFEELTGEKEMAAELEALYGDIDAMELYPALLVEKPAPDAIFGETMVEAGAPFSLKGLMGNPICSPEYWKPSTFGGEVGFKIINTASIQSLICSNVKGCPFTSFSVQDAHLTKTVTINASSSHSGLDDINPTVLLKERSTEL
Outline: (§3)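 PGH2 formed by the enzyme is reduced with stannous chloride to PGF, which is quantified by competitive EIA. PGs compete with a PG-acetylcholinesterase tracer for PG antiserum, and the complex is captured on an anti-rabbit antibody-coated well. Ellman's reagent is developed and absorbance is read at 405 nm. Percent inhibition is taken against control incubations, and IC50 comes from the concentration-inhibition curve.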

[7] = Inhibition of hyaluronan-induced CD44 antigen variant exon 6 activity in human HCA-7 cells expressing Has2 assessed as decrease in cell survival after 18 hrs by MTS assay; type: cell-based; details: HCA-7, 18 h; outline: as §2
[8] = Inhibition of hyaluronan-induced CD44 antigen variant exon 6 activity in human HT-29 cells expressing Has2 assessed as decrease in cell survival after 18 hrs by MTS assay; type: cell-based; details: HT-29, 18 h; outline: as §2
[9] = species on record: Mus musculus; experiment: Inhibition of hyaluronan-induced CD44 antigen variant exon 6 activity in mouse APC10.1 cells assessed as cell growth inhibition at 2 to 50 uM after 24 hrs by MTT assay; type: cell-based; outline: as §1
[10] = Cytotoxicity against mouse APC10.1 cells assessed as decrease in cell survival after 18 hrs by MTS assay; type: functional, cell-based; outline: as §2
[11] = target: T2, Prostaglandin G/H synthase 1 (Ovis aries, UniProt P05979); experiment: Inhibition of ram seminal vesicle COX-1 using arachidonic acid as substrate assessed as production of PGF2alpha by enzyme immunoassay in presence of stannous chloride; outline: as §3
T2 sequence (P05979 whole entry): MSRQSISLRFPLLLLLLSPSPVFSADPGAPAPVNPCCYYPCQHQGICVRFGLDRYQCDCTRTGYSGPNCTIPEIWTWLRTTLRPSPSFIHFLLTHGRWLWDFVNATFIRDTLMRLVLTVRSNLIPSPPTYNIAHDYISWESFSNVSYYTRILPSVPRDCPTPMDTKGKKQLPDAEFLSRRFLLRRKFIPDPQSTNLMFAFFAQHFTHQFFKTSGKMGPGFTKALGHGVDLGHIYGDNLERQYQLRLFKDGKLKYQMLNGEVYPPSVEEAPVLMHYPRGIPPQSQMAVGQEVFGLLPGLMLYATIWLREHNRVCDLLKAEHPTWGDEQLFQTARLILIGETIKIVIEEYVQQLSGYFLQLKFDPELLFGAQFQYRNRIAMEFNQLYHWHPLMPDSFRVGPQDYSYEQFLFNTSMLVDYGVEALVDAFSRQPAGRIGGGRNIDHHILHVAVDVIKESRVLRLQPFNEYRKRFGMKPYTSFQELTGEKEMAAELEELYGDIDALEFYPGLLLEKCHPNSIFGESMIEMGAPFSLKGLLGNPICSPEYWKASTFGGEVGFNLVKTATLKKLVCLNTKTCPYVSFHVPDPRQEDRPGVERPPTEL

[12] = Cytotoxicity against rat IEC-6 cells assessed as growth inhibition at 2 to 50 uM after 24 hrs by MTT assay; type: cell-based; details: iec-6, 24 h; outline: as §1
[13] = system: HT-29; experiment: Inhibition of hyaluronan-induced CD44 antigen variant exon 6 activity in human HT29 cells assessed as decrease in 5-LOX expression at 10 uM; type: cell-based
[14] = species on record: Mus musculus; experiment: Inhibition of hyaluronan-induced CD44 antigen variant exon 6 activity in mouse APC10.1 cells assessed as cell growth inhibition after 18 hrs by MTS assay; type: cell-based; outline: as §2
[15] = species on record: Mus musculus; experiment: Cytotoxicity against mouse APC10.1 cells expressing COX and LOX assessed as growth inhibition at 2 to 50 uM after 24 hrs by MTT assay; type: functional, cell-based; outline: as §1
[16] = Cytotoxicity against human HCA-7 cells assessed as decrease in cell survival after 18 hrs by MTS assay; type: functional, cell-based; details: HCA-7, 18 h; outline: as §2
[17] = system: HT-29; experiment: Cytotoxicity against human HT-29 cells assessed as growth inhibition at 2 to 50 uM after 24 hrs by MTT assay; type: functional, cell-based; outline: as §1
[18] = system: HT-29; experiment: Cytotoxicity against human HT-29 cells assessed as growth inhibition after 18 hrs by MTS assay; type: functional, cell-based; outline: as §2
[19] = system: HT-29; experiment: Cytotoxicity against human HT-29 cells assessed as decrease in cell survival after 18 hrs by MTS assay; type: functional, cell-based; details: HT-29, 18 h; outline: as §2
[20] = Inhibition of potato 5-LOX using arachidonic acid as substrate assessed as production of hydroperoxides after 5 mins […]; parameters: species or system Solanum tuberosum
Outline: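 Potato 5-LOX was tested with a commercial lipoxygenase screening kit that measures hydroperoxides. Compounds were dissolved in minimal DMSO and diluted in the supplied buffer. The reaction was started with arachidonic acid and shaken for 5 min. Chromogen was added, shaken for 5 min, and absorbance read at 500 nm. Percent inhibition was taken against control, and IC50 was derived from the concentration-inhibition curve from duplicate determinations.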

Structure (SMILES)	growth inhibition (GI) [1]	growth inhibition (GI) [2]	IC50 [3]	Ratio IC50 [4]	inhibition [5]	IC50 [6]	IC50 [7]	IC50 [8]	growth inhibition (GI) [9]	IC50 [10]	IC50 [11]	Activity [12]	inhibition [13]	growth inhibition (GI) [14]	growth inhibition (GI) [15]	IC50 [16]	growth inhibition (GI) [17]	growth inhibition (GI) [18]	IC50 [19]	IC50 [20]
CC(C)(C)C1=CC(=NNC(=O)c2cccnc2)C=C(C(C)(C)C)C1=O	Active	Dose-dependent effect	12.2 µM	0.19	Active	9.3 µM	34.5 µM	28.6 µM	Active	7.5 µM	48.6 µM	Non-toxic	Active	Dose-dependent effect	Active	6.5 µM	Active	Dose-dependent effect	11 µM	–
Cc1ccc(-c2cc(C(F)(F)F)nn2-c2ccc(S(N)(=O)=O)cc2)cc1 [CELECOXIB]	–	Dose-dependent effect	6 µM	–	Active	–	17.5 µM	18.3 µM	–	4.2 µM	–	–	Active	Dose-dependent effect	–	2 µM	–	Dose-dependent effect	3 µM	–
CC(C)(C)C1=CC(=NNC(=O)c2ccccc2)C=C(C(C)(C)C)C1=O	–	Dose-dependent effect	31 µM	0.68	Active	9.5 µM	26.4 µM	38.5 µM	–	20 µM	14 µM	–	Active	Dose-dependent effect	–	12.5 µM	–	Dose-dependent effect	15 µM	5.1 µM
CC(C)(C)C1=CC(=NNC(=O)c2ccncc2)C=C(C(C)(C)C)C1=O	–	Dose-dependent effect	18.3 µM	0.14	Active	7.6 µM	38.6 µM	5.4 µM	–	8.9 µM	55.7 µM	–	Active	Dose-dependent effect	–	12 µM	–	Dose-dependent effect	15.2 µM	20 µM
CC(C)(C)c1cc(/C=C2\SC(=N)NC2=O)cc(C(C)(C)C)c1O [DARBUFELONE]	–	–	–	0.014	–	–	–	–	–	–	–	–	–	–	–	–	–	–	–	0.77 µM
CC(C)(C)c1cc(/C=C2\SC(N)=NC2=O)cc(C(C)(C)C)c1O [DARBUFELONE]	–	–	–	–	–	0.48 µM	–	–	–	–	35 µM	–	–	–	–	–	–	–	–	–
